The target of assay [1] is T1, Bromodomain-containing protein 4 (Homo sapiens, UniProt O60885). Nature of the assay: Inhibition of His6-tagged BRD4-BD12 expressed in Escherichia coli assessed as inhibition of binding to SGRG-K(Ac)-GG-K(Ac)-GLG-K(Ac)-GGA-K(Ac)-RHGSGSK-biotin after 1 hr by TR-FRET assay. Background: In TR-FRET formats the signal depends on donor and acceptor labels being close together.

Assay [2] addresses T2, Bromodomain-containing protein 3 (Homo sapiens, UniProt Q15059). Nature of the assay: Inhibition of His6-tagged BRD3 expressed in Escherichia coli assessed as inhibition of binding to SGRG-K(Ac)-GG-K(Ac)-GLG-K(Ac)-GGA-K(Ac)-RHGSGSK-biotin after 1 hr by TR-FRET assay.
Assay [3] addresses T3, Bromodomain-containing protein 2 (Homo sapiens, UniProt P25440). The assay can be described thus: Inhibition of His6FLAG-tagged BRD2-BD12 expressed in Escherichia coli assessed as change in melting temperature at 100 uM by thermal shift assay. An outline of the steps:
(§1)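 Thermal melt: protein heated with or without 100 μM compound, at least duplicate; Sypro orange at 1:1000 in PBS with 10% glycerol; ramp 1 °C/min, fluorescence read every 0.5 °C; ΔTm reported.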
Target sequence in this assay (P25440 whole entry, looked up): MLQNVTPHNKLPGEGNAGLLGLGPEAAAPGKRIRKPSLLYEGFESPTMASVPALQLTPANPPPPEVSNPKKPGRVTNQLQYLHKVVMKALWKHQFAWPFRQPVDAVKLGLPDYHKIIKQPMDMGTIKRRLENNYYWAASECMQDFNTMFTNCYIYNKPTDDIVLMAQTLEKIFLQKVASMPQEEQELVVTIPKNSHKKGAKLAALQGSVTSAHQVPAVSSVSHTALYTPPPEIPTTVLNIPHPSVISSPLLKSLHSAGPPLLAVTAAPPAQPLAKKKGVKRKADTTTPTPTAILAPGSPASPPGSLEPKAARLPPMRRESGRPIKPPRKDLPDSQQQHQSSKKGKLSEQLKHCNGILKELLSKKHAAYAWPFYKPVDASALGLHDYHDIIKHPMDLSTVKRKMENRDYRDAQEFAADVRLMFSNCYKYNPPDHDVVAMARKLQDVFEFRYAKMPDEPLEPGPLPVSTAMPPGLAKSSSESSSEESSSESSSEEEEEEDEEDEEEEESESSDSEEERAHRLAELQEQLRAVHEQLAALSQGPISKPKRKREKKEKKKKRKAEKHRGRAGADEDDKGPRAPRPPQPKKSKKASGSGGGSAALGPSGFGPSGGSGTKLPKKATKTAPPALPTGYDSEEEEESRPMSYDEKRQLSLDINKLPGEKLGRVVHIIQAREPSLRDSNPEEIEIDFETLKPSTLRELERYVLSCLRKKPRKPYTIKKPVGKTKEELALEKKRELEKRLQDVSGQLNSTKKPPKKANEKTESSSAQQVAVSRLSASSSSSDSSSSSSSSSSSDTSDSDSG

Assay [4] addresses T3, Bromodomain-containing protein 2. The assay can be described thus: Binding affinity to His6-tagged BRD2 expressed in Escherichia coli by surface plasmon resonance assay. An outline of the steps:
(§2)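 SPR with tandem bromodomain (BRD2-BD12 or BRD4-BD12) amine-coupled to CM5 chip after EDC/NHS activation; protein 0.1−2 mg/mL in NaAc pH 4.5−5.5, >5 kRU immobilized, ethanolamine-blocked. Running buffer 50 mM HEPES pH 7.5, 150 mM NaCl.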
A general note: In SPR one partner is held on a chip, and binding of the other changes the refractive index at the surface.

The target in assay [5] is T2, Bromodomain-containing protein 3. Nature of the assay: Inhibition of His6FLAG-tagged BRD3-BD12 expressed in Escherichia coli assessed as change in melting temperature at 100 uM by thermal shift assay. An outline of the steps: as §1
Target sequence in this assay (Q15059 2-726 limits assumed): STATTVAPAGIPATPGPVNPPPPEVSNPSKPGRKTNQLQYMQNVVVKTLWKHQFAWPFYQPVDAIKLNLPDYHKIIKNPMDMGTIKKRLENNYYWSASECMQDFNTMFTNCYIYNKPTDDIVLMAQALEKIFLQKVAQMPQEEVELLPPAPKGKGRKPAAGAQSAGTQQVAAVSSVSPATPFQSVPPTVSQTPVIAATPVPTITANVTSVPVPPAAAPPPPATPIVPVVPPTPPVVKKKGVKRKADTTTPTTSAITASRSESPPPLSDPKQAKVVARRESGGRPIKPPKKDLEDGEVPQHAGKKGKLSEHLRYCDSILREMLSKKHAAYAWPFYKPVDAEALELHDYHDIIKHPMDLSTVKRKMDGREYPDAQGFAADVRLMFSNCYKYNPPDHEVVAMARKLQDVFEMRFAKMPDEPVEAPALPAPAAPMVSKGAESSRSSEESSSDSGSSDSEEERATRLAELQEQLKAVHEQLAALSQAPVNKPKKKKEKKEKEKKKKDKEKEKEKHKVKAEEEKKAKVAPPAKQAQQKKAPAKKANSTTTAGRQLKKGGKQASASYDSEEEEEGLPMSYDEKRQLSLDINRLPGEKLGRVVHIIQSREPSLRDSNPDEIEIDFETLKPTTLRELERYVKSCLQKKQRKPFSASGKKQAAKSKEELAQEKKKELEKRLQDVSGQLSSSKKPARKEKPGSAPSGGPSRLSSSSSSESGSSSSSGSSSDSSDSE
Assay [6] addresses CREB-binding protein (Homo sapiens) (UniProt Q92793). The assay can be described thus: Inhibition of His6FLAG-tagged CREBBP expressed in Escherichia coli assessed as change in melting temperature at 100 uM by thermal shift assay. An outline of the steps:
as §1

The target in assay [7] is T1, Bromodomain-containing protein 4. The assay can be described thus: Inhibition of His6FLAG-tagged BRD4-BD1 expressed in Escherichia coli assessed as change in melting temperature at 100 uM by thermal shift assay. In outline:
as §1

Assay [8] deals with T4, Bromodomain-containing protein 1 (Homo sapiens) (UniProt O95696).
T4 sequence (whole entry): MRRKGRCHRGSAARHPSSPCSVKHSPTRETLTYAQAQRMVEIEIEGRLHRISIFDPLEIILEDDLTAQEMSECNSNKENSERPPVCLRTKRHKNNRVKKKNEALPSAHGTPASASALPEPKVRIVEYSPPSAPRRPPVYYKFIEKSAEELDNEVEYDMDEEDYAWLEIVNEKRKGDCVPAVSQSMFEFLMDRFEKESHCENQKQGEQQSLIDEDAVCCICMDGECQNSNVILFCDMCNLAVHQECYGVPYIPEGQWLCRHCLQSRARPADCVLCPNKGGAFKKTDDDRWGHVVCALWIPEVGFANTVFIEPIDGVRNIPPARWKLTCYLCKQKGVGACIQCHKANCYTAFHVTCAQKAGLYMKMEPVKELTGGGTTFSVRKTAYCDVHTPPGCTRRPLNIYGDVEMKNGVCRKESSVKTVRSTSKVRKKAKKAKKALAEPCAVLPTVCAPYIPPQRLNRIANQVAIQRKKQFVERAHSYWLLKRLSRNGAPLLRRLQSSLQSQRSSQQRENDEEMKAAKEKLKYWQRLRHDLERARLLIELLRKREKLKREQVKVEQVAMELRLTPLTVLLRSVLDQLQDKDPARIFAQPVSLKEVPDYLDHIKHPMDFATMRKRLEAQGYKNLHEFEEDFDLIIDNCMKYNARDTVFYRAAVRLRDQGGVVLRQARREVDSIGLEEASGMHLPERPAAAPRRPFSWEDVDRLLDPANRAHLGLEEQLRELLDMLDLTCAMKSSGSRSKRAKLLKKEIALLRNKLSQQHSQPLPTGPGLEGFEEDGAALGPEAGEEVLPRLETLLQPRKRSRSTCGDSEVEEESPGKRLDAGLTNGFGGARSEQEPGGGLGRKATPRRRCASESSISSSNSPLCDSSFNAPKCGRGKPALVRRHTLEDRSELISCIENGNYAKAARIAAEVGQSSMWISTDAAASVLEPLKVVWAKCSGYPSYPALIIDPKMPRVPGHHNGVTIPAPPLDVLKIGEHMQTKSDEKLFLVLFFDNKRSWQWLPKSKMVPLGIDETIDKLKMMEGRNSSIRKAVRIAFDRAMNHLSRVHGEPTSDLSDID
Nature of the assay: Inhibition of His6FLAG-tagged BRD1 expressed in Escherichia coli assessed as change in melting temperature at 100 uM by thermal shift assay. In outline:
as §1

Assay [9] has as its target T3, Bromodomain-containing protein 2. The assay can be described thus: Inhibition of His6-tagged BRD2 expressed in Escherichia coli assessed as inhibition of binding to SGRG-K(Ac)-GG-K(Ac)-GLG-K(Ac)-GGA-K(Ac)-RHGSGSK-biotin after 1 hr by TR-FRET assay. An outline of the steps:
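TR-FRET competition using tandem bromodomain construct; displacement of a tetra-acetylated biotinylated peptide measured, IC50 reported.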
Target sequence in this assay (P25440 whole entry): as the sequence (P25440 whole entry, looked up) above

Assay [10] addresses T1, Bromodomain-containing protein 4. Nature of the assay: Binding affinity to His6-tagged BRD4 expressed in Escherichia coli by surface plasmon resonance assay. An outline of the steps: as §2
Assay [11] deals with Bromodomain adjacent to zinc finger domain protein 2B (Homo sapiens) (UniProt Q9UIF8). The assay can be described thus: Inhibition of His6FLAG-tagged BAZ2B expressed in Escherichia coli assessed as change in melting temperature at 100 uM by thermal shift assay. An outline of the steps: as §1
Assay [12] relates to PBMC. The assay can be described thus: Antiinflammatory activity in human PBMC assessed as inhibition of LPS-induced IL6 production after 18 to 24 hrs by ELISA. The format is functional, cell-based. For orientation: ELISA stands for enzyme-linked immunosorbent assay.
In assay [13] the test system is Blood. The assay can be described thus: Antiinflammatory activity in human whole blood assessed as inhibition of LPS-induced TNFalpha production after 18 to 24 hrs by ELISA. The assay is classed as functional, tissue-based.
Assay [14] has as its system PBMC. The assay can be described thus: Antiinflammatory activity in human PBMC assessed as inhibition of LPS-induced TNFalpha production after 18 to 24 hrs by ELISA. The format is functional, cell-based.

As a reminder, the ΔTm is the change in melting temperature against a reference sample. As usually defined, the Kd is the equilibrium constant for the complex coming apart. Read a low Kd as a tighter complex.

CREB-binding protein (Homo sapiens), sequence (Q92793 2-2442 limits assumed): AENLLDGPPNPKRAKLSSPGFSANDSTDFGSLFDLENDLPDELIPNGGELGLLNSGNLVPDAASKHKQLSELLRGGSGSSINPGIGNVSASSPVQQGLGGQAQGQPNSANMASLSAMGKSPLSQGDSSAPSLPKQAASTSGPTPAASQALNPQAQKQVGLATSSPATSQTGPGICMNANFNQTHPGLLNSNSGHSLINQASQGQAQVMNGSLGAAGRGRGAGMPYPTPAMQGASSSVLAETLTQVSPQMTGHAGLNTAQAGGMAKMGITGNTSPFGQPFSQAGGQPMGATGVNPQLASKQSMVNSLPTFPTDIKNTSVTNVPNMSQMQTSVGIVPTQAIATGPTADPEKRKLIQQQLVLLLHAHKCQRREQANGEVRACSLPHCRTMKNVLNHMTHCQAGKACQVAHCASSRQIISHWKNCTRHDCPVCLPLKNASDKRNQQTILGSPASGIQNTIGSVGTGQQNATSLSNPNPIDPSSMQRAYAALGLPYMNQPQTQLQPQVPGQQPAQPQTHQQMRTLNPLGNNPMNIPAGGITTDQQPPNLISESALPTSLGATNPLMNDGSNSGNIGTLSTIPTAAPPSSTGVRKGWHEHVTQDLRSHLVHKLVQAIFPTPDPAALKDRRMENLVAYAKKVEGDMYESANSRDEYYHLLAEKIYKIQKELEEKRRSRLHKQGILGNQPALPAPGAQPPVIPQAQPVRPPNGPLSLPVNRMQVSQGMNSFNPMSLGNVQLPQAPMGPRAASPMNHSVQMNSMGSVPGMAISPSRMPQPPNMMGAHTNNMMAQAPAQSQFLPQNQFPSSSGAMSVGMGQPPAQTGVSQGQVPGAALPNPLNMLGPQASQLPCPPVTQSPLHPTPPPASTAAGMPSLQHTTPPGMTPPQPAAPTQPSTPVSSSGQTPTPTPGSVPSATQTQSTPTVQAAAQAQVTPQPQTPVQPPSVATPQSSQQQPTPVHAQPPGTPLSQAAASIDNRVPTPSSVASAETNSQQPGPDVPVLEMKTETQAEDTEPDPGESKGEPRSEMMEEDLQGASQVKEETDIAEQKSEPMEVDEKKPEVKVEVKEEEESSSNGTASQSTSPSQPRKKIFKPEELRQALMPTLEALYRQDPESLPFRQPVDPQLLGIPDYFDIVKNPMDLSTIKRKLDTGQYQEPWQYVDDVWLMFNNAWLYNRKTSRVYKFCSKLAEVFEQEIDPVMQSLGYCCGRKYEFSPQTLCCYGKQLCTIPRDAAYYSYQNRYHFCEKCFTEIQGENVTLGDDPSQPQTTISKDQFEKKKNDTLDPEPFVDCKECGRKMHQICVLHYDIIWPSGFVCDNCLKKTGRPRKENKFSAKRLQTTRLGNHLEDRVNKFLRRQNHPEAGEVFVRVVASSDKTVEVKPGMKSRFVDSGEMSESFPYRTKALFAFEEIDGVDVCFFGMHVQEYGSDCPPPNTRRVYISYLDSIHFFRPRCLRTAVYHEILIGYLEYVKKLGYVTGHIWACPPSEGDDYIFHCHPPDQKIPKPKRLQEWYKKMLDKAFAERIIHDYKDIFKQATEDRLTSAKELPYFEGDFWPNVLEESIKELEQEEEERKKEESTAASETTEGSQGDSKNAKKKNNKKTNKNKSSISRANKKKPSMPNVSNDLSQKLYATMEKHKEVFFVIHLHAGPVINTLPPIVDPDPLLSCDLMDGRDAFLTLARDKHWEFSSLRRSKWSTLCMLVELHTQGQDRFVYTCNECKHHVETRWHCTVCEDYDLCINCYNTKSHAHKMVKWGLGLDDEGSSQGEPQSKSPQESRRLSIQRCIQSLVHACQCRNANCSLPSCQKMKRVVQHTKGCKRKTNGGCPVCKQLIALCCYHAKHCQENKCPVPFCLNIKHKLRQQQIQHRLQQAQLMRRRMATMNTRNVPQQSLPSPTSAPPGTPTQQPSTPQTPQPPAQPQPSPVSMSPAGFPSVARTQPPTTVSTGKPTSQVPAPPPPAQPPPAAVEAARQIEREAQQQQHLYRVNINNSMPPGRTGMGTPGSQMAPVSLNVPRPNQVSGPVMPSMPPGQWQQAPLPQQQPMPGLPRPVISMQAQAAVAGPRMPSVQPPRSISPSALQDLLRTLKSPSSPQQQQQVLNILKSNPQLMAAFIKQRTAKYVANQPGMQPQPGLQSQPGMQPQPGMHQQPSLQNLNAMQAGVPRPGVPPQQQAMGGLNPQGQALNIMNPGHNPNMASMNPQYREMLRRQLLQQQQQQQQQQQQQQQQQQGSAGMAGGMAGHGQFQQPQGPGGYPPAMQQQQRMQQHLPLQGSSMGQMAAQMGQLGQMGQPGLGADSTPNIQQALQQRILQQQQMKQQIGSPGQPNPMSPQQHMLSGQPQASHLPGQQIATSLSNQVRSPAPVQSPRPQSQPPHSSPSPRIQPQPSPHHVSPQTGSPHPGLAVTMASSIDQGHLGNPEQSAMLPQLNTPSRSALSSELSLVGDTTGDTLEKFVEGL

On to `Cc1noc(C)c1-c1ccc(OCCCN2CCOCC2)c(S(=O)(=O)NC2CCCC2)c1`, for which the values for the IC50 in [1], in assay [2] and in [9] were 2600 nM, 1100 nM and 1500 nM, respectively. The ΔTm was 2 °C in [3]; 2 °C in [5]; 1.5 °C in assay [6]; 2 °C in assay [7]; under 1 °C in [8]; under 1 °C in assay [11]. Besides, the Kd amounted to 3140 nM in [4] and 2750 nM in assay [10]. The RUmax is 34% in [4] and 25% in [10].

`Cc1ccc(-c2c(C)noc2C)cc1S(=O)(=O)NC1CCCC1`: the ΔTm in assay [3] was 2 °C; in assay [5], 2 °C; in assay [6] it was under 1 °C; in [7] it was 2 °C; in assay [8], under 1 °C; in assay [11] it was under 1 °C. The IC50 is 3100 nM in assay [12], 5000 nM in [13], 200 nM in assay [14] (read-out: IC50) and 126 nM in assay [14] (read-out: pIC50 (converted)).

The record behind these values is ChEMBL document CHEMBL2176978, “Fragment-based discovery of bromodomain inhibitors part 2: optimization of phenylisoxazole sulfonamides” (J Med Chem, 2012).
